≈ marks a conversion by molar mass, not a printed value.
These molecules were tested on Escherichia coli (assay: Anti-bacterial activity was tested against Gram-negative EC-1 bacterium).
Assay type: functional
Summary of the method: (§1)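 Standard microtitration MIC determination (µg/mL) against four representative Gram-negative and Gram-positive bacterial strains.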

Row | Compound | MIC [µg/mL]
1 | CCn1cc(C(=O)O)c(=O)c2cc(F)c(N3CCC(N)C3)cc21 (configuration not stated) | 0.4 (≈ 1.25 µM)
2 | CC1CN(c2cc3c(cc2F)c(=O)c(C(=O)O)cn3C(C)C)CCN1 (configuration not stated) | 0.8 (≈ 2.3 µM)
3 | CC(C)n1cc(C(=O)O)c(=O)c2cc(F)c(N3CCNCC3)cc21 | 0.8 (≈ 2.4 µM)
4 | CCN1CCN(c2cc3c(cc2F)c(=O)c(C(=O)O)cn3-c2ccc(F)cc2F)CC1 | 0.4 (≈ 0.927 µM)
5 | CC(C)(C)n1cc(C(=O)O)c(=O)c2cc(F)c(N3CCC(N)C3)cc21 (configuration not stated) | 0.2 (≈ 0.576 µM)

The next lines start with the values.

Row | MIC [µg/mL] | Compound
6 | 0.2 (≈ 0.516 µM) | CC(C)CN1CCN(c2cc3c(cc2F)c(=O)c(C(=O)O)cn3C2CC2)CC1
7 | 0.2 (≈ 0.556 µM) | CNCC1CCN(c2cc3c(cc2F)c(=O)c(C(=O)O)cn3C2CC2)C1 (configuration not stated)
8 | 0.05 (≈ 0.145 µM) | CN1CCN(c2cc3c(cc2F)c(=O)c(C(=O)O)cn3C2CC2)CC1

What follows are molecules tested on Mycolicibacterium fortuitum (assay: Anti-bacterial activity tested against Mycobacterium fortuitum (ATCG 6841)).
Assay type: functional

Row | Compound | MIC [µg/mL]
9 | CCn1cc(C(=O)O)c(=O)c2cc(F)c(N3CCC(N)C3)cc21 (configuration not stated) | 1 (≈ 3.13 µM)
10 | CC1CN(c2cc3c(cc2F)c(=O)c(C(=O)O)cn3C(C)C)CCN1 (configuration not stated) | 0.5 (≈ 1.44 µM)
11 | CC(C)n1cc(C(=O)O)c(=O)c2cc(F)c(N3CCNCC3)cc21 | 1 (≈ 3 µM)
12 | CCN1CCN(c2cc3c(cc2F)c(=O)c(C(=O)O)cn3-c2ccc(F)cc2F)CC1 | 0.5 (≈ 1.16 µM)
13 | CC(C)(C)n1cc(C(=O)O)c(=O)c2cc(F)c(N3CCC(N)C3)cc21 (configuration not stated) | 0.06 (≈ 0.173 µM)
14 | O=C(O)c1cn(C2CC2)c2cc(N3CCNCC3)c(F)cc2c1=O [CIPROFLOXACIN] | 0.06 (≈ 0.181 µM)

Next, values leading:

Row | MIC [µg/mL] | Compound
15 | 1 (≈ 2.58 µM) | CC(C)CN1CCN(c2cc3c(cc2F)c(=O)c(C(=O)O)cn3C2CC2)CC1
16 | 0.25 (≈ 0.696 µM) | CNCC1CCN(c2cc3c(cc2F)c(=O)c(C(=O)O)cn3C2CC2)C1 (configuration not stated)
17 | 0.06 (≈ 0.174 µM) | CN1CCN(c2cc3c(cc2F)c(=O)c(C(=O)O)cn3C2CC2)CC1

These molecules were tested on Mycolicibacterium smegmatis (assay: Anti-bacterial activity tested against Mycobacterium smegmatis (ATCG 19420)).
Assay type: functional

Row | Compound | MIC [µg/mL]
18 | CCn1cc(C(=O)O)c(=O)c2cc(F)c(N3CCC(N)C3)cc21 (configuration not stated) | 4 (≈ 12.5 µM)
19 | CC1CN(c2cc3c(cc2F)c(=O)c(C(=O)O)cn3C(C)C)CCN1 (configuration not stated) | 2 (≈ 5.76 µM)
20 | CC(C)n1cc(C(=O)O)c(=O)c2cc(F)c(N3CCNCC3)cc21 | 4 (≈ 12 µM)
21 | CCN1CCN(c2cc3c(cc2F)c(=O)c(C(=O)O)cn3-c2ccc(F)cc2F)CC1 | 1 (≈ 2.32 µM)
22 | CC(C)(C)n1cc(C(=O)O)c(=O)c2cc(F)c(N3CCC(N)C3)cc21 (configuration not stated) | 0.13 (≈ 0.374 µM)
23 | O=C(O)c1cn(C2CC2)c2cc(N3CCNCC3)c(F)cc2c1=O [CIPROFLOXACIN] | 0.25 (≈ 0.754 µM)

The next lines start with the values.

Row | MIC [µg/mL] | Compound
24 | 0.25 (≈ 0.645 µM) | CC(C)CN1CCN(c2cc3c(cc2F)c(=O)c(C(=O)O)cn3C2CC2)CC1
25 | 0.5 (≈ 1.39 µM) | CNCC1CCN(c2cc3c(cc2F)c(=O)c(C(=O)O)cn3C2CC2)C1 (configuration not stated)
26 | 0.25 (≈ 0.724 µM) | CN1CCN(c2cc3c(cc2F)c(=O)c(C(=O)O)cn3C2CC2)CC1

These molecules were tested on Pseudomonas aeruginosa (assay: Anti-bacterial activity tested against Gram-negative PA-7 bacterium).
Assay type: functional
Summary of the method: as §1

Row | Compound | MIC [µg/mL]
27 | CCn1cc(C(=O)O)c(=O)c2cc(F)c(N3CCC(N)C3)cc21 (configuration not stated) | 0.8 (≈ 2.51 µM)
28 | CC1CN(c2cc3c(cc2F)c(=O)c(C(=O)O)cn3C(C)C)CCN1 (configuration not stated) | 3.1 (≈ 8.92 µM)
29 | CC(C)n1cc(C(=O)O)c(=O)c2cc(F)c(N3CCNCC3)cc21 | 1.6 (≈ 4.8 µM)
30 | CCN1CCN(c2cc3c(cc2F)c(=O)c(C(=O)O)cn3-c2ccc(F)cc2F)CC1 | 1.6 (≈ 3.71 µM)
31 | CC(C)(C)n1cc(C(=O)O)c(=O)c2cc(F)c(N3CCC(N)C3)cc21 (configuration not stated) | 0.4 (≈ 1.15 µM)
32 | O=C(O)c1cn(C2CC2)c2cc(N3CCNCC3)c(F)cc2c1=O [CIPROFLOXACIN] | 0.2 (≈ 0.604 µM)

The next lines start with the values.

Row | MIC [µg/mL] | Compound
33 | 1.6 (≈ 4.13 µM) | CC(C)CN1CCN(c2cc3c(cc2F)c(=O)c(C(=O)O)cn3C2CC2)CC1
34 | 0.8 (≈ 2.23 µM) | CNCC1CCN(c2cc3c(cc2F)c(=O)c(C(=O)O)cn3C2CC2)C1 (configuration not stated)
35 | 0.4 (≈ 1.16 µM) | CN1CCN(c2cc3c(cc2F)c(=O)c(C(=O)O)cn3C2CC2)CC1

What follows are molecules tested on Staphylococcus aureus (assay: Anti-bacterial activity was tested against Gram-positive SA-13 bacterium).
Assay type: functional
Summary of the method: as §1

Row | Compound | MIC [µg/mL]
36 | CCn1cc(C(=O)O)c(=O)c2cc(F)c(N3CCC(N)C3)cc21 (configuration not stated) | 1.6 (≈ 5.01 µM)
37 | CC1CN(c2cc3c(cc2F)c(=O)c(C(=O)O)cn3C(C)C)CCN1 (configuration not stated) | 3.1 (≈ 8.92 µM)
38 | CC(C)n1cc(C(=O)O)c(=O)c2cc(F)c(N3CCNCC3)cc21 | > 3.1
39 | CCN1CCN(c2cc3c(cc2F)c(=O)c(C(=O)O)cn3-c2ccc(F)cc2F)CC1 | 0.2 (≈ 0.464 µM)
40 | CC(C)(C)n1cc(C(=O)O)c(=O)c2cc(F)c(N3CCC(N)C3)cc21 (configuration not stated) | 0.4 (≈ 1.15 µM)

The remaining lines, values ahead:

Row | MIC [µg/mL] | Compound
41 | 0.4 (≈ 1.03 µM) | CC(C)CN1CCN(c2cc3c(cc2F)c(=O)c(C(=O)O)cn3C2CC2)CC1
42 | 0.2 (≈ 0.556 µM) | CNCC1CCN(c2cc3c(cc2F)c(=O)c(C(=O)O)cn3C2CC2)C1 (configuration not stated)
43 | 0.2 (≈ 0.579 µM) | CN1CCN(c2cc3c(cc2F)c(=O)c(C(=O)O)cn3C2CC2)CC1

The molecules below were run on Streptococcus pyogenes (assay: Anti-bacterial activity tested against Gram-positive SP1-1 bacterium).
Assay type: functional
Summary of the method: as §1

Row | Compound | MIC [µg/mL]
44 | CCn1cc(C(=O)O)c(=O)c2cc(F)c(N3CCC(N)C3)cc21 (configuration not stated) | 0.8 (≈ 2.51 µM)
45 | CC1CN(c2cc3c(cc2F)c(=O)c(C(=O)O)cn3C(C)C)CCN1 (configuration not stated) | > 3.1
46 | CC(C)n1cc(C(=O)O)c(=O)c2cc(F)c(N3CCNCC3)cc21 | > 3.1
47 | CCN1CCN(c2cc3c(cc2F)c(=O)c(C(=O)O)cn3-c2ccc(F)cc2F)CC1 | 0.8 (≈ 1.85 µM)
48 | CC(C)(C)n1cc(C(=O)O)c(=O)c2cc(F)c(N3CCC(N)C3)cc21 (configuration not stated) | 0.4 (≈ 1.15 µM)
49 | O=C(O)c1cn(C2CC2)c2cc(N3CCNCC3)c(F)cc2c1=O [CIPROFLOXACIN] | 0.4 (≈ 1.21 µM)

Other lines, results leading:

Row | MIC [µg/mL] | Compound
50 | 1.6 (≈ 4.13 µM) | CC(C)CN1CCN(c2cc3c(cc2F)c(=O)c(C(=O)O)cn3C2CC2)CC1
51 | 0.1 (≈ 0.278 µM) | CNCC1CCN(c2cc3c(cc2F)c(=O)c(C(=O)O)cn3C2CC2)C1 (configuration not stated)
52 | 1.6 (≈ 4.63 µM) | CN1CCN(c2cc3c(cc2F)c(=O)c(C(=O)O)cn3C2CC2)CC1
